Data as given in publication PMC5073817 (ACS chemical neuroscience, 2016).
Entries after “also recorded” stand apart in the source; their conditions may differ. Read-outs that look alike come from different tables or passages of the source. Marks after values point to notes of the source that are not given here.

Columns and labels:
6-OHDA lesion models = conditions: various 6-OHDA lesion models; cited from earlier work
[1] = tested on: unilateral 6-OHDA lesion forelimb asymmetry; experiment: 6-OHDA lesion-induced forelimb asymmetry; assay type: in vivo, rats
[2] = tested on: mGlu2 coexpressed with mGlu4; conditions: cited from earlier work
mGlu2/4 heteromers = mGlu2/4 heteromers (Rattus norvegicus, UniProt P31423); experiment: CODA-RET assay, mGlu4_L1/mGlu2_L2; assay type: cell-based; conditions: for max response (BRET) in presence of PAM: L-AP4; for potentiation of L-AP4 responses: mGlu4_L1 and mGlu2_L2 coexpressed
In short: (§1)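 HEK-293T cells were PEI-transfected with HA-tagged rat mGlu constructs bearing luciferase fragments, plus Gαi-mVenus, Gβ1 and Gγ2. Plasmid ratios were 4:4:1:1:1 for mGlu4-L1/mGlu4-L2 homomers and 4:8:1:1:1 for mGlu4-L1/mGlu2-L2 heteromers. At 48 h, about 200 000 cells/well in PBS were stimulated 5 min at 37 °C with L-AP4 with or without increasing compound. Coelenterazine H (5 µM) was added, read 2 min later; BRET ratio = 510–540 nm over 485 nm.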

mGlu4 = mGlu4 (Rattus norvegicus, UniProt P31423); experiment: Glutamate concentration-response curve shift in cells expressing mGlu4 alone; assay type: cell-based; conditions: for fold shift of glutamate CRC / glutamate pEC50 in presence of PAM: mGlu4 alone
mGlu4 homomers = mGlu4 homomers (Rattus norvegicus, UniProt P31423); experiment: CODA-RET assay, mGlu4_L1/mGlu4_L2; assay type: cell-based; conditions: for max response (BRET) in presence of PAM: mGlu4_L1/mGlu4_L2, L-AP4; for potentiation of L-AP4 responses: mGlu4 labeled with L1 or L2
In short: as §1

mGlu2/4 = experiment: Glutamate concentration-response curve shift in cells expressing mGlu2 and mGlu4; assay type: cell-based, rat; conditions: for effect on the glutamate CRC: cells expressing mGlu2 and mGlu4; for fold shift of glutamate CRC / glutamate pEC50 in presence of PAM: mGlu2/4 cells
[3] = tested on: rotarod motor performance; experiment: Rotarod test; assay type: in vivo, rats; conditions: doses up to 100 mg/kg p.o., tested 30 min later
In short: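 Rats were pre-trained on the rotarod, then given vehicle or test compound at 10, 30, 56.6 or 100 mg/kg p.o. (10 mL/kg). Motor performance was tested 30 min after dosing.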

[4] = Plasma and brain exposure time course after 30 mg/kg dose; assay type: in vivo; conditions: rat
human mGlu4 = human mGlu4 (Homo sapiens, UniProt Q14833); experiment: Gqi5-mediated calcium mobilization assay, human mGlu4/Gqi5/CHO cells; assay type: cell-based; conditions: absence of glutamate
[5] = cited from earlier work
[6] = tested on: haloperidol-induced catalepsy; experiment: Haloperidol-induced catalepsy; assay type: in vivo, Sprague–Dawley rats; conditions: oral, catalepsy assessed 30 min after dosing
rat mGlu4 = rat mGlu4 (Rattus norvegicus, UniProt P31423); experiment: GIRK/thallium flux assay, rat mGlu4/HEK/GIRK cells; assay type: cell-based
In short: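 Polyclonal HEK/GIRK cells stably expressing rat mGlu4 (pIRESpuro3, puromycin-selected) were loaded with 330 nM final FluoZin-2 AM in HBSS/20 mM HEPES pH 7.4 for 1 h at room temperature. Thallium flux was read kinetically at room temperature. EC50 came from four-parameter logistic fits; three determinations in triplicate, mean ± SEM.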

[7] = tested on: haloperidol-induced catalepsy; conditions: 56.6 mg/kg p.o.; previously demonstrated; cited from earlier work
[8] = CODA-RET, labeled mGlu2 and mGlu4 coexpressed

Chain of mGlu4 homomers (P31423 33-912): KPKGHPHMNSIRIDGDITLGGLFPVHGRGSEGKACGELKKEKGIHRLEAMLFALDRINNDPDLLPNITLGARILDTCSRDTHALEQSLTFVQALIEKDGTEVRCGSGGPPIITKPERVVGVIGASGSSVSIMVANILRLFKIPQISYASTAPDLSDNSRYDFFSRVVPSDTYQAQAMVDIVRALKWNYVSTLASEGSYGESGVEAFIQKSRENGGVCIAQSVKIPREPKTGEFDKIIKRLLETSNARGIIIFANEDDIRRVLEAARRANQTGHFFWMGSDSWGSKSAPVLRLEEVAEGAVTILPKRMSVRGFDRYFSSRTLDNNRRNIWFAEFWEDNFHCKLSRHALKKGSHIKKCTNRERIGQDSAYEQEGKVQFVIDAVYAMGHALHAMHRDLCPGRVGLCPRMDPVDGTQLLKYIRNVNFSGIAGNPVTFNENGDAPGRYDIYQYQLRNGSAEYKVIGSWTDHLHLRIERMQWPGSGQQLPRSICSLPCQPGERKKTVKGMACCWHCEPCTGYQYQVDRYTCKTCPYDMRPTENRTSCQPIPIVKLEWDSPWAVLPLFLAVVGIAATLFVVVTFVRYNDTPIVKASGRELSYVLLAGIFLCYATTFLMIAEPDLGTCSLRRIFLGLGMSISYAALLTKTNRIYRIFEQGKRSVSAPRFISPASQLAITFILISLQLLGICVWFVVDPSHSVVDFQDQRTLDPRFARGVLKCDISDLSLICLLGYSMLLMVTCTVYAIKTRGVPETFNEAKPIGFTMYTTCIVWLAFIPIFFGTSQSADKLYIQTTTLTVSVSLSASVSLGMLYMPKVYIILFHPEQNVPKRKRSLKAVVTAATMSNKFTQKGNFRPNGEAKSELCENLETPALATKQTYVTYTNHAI
Chain of mGlu4 homomers (P31423 33-912): as above
Chain of rat mGlu4 (P31423 33-912): as above
Chain of mGlu2/4 heteromers (P31423 33-912): as above
Chain of mGlu2/4 heteromers (P31421 19-872 partner): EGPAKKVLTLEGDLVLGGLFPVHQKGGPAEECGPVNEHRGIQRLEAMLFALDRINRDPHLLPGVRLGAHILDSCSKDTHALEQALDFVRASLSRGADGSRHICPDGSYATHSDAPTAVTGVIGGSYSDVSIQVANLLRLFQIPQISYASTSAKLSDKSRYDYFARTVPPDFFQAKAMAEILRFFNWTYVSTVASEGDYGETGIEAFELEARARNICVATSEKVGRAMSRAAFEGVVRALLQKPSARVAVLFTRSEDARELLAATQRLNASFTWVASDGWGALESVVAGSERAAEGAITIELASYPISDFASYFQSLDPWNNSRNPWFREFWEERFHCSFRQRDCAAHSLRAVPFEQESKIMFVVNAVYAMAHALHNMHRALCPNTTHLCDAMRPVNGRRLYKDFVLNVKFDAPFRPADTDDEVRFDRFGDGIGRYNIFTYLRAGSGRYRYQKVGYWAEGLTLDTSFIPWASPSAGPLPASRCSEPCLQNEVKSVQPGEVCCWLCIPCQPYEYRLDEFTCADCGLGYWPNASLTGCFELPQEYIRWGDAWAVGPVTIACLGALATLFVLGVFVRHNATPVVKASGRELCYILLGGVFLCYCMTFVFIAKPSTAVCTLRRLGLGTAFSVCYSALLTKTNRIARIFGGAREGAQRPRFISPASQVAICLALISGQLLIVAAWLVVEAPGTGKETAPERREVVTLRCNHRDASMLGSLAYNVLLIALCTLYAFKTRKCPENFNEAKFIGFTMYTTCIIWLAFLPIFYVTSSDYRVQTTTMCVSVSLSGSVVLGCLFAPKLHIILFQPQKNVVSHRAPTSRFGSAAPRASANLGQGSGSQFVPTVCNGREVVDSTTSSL
Chain of mGlu4 (P31423 33-912): as the sequence (P31423 33-912) above
Chain of human mGlu4 (Q14833 33-912): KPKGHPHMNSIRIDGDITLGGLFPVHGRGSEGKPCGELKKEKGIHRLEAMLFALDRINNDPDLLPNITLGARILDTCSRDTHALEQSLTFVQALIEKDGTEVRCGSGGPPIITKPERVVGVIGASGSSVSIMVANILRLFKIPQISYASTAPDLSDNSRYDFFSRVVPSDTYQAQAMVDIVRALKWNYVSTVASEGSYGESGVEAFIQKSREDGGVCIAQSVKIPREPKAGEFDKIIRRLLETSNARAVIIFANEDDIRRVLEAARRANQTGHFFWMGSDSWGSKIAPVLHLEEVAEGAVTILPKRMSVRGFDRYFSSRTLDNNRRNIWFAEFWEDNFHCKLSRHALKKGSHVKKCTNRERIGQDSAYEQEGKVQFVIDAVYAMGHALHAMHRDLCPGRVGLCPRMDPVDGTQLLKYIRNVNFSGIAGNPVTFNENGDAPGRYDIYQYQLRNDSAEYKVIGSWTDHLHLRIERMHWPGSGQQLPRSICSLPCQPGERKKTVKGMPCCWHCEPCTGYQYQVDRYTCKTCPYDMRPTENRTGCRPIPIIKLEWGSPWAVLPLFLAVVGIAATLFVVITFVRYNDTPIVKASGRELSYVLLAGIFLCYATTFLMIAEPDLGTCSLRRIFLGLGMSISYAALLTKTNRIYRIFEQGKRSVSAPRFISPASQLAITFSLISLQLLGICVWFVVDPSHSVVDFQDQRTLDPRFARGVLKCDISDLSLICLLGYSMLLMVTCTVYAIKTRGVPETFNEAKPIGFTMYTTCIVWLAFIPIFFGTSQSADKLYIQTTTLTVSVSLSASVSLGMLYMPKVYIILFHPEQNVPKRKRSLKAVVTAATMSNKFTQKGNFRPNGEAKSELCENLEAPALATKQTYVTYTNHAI

## Cc1ccnc(Nc2nc(-c3cn[nH]c3)c(C)s2)n1 [ADX88178]
6-OHDA lesion models
  potentiation of the effects of subthreshold doses of L-DOPA: potentiate the effects of subthreshold doses of L-DOPA

## N[C@@H](Cc1ccc(O)c(O)c1)C(=O)O [L-DOPA]
[1]; 0.75 mg/kg alone
  reversal of forelimb asymmetry: inactive alone
[1]; 2.5 mg/kg dose
  reversal of forelimb asymmetry: completely reversed motor deficits

## NC(=O)[C@@H]1CCCC[C@@H]1C(=O)Nc1ccc(Cl)c(Cl)c1 [Lu AF21934]
[2]
  potentiation when mGlu2 and mGlu4 are coexpressed: induce potentiation regardless of mGlu2 expression
mGlu2/4 heteromers; [8]
  max response (BRET) in presence of PAM: 0.032 ± 0.004
mGlu2/4 heteromers; CODA-RET, labeled mGlu2 and mGlu4 coexpressed, mean ± SEM
  L-AP4 pEC50 in presence of PAM: 7.66 ± 0.11
mGlu2/4 heteromers
  potentiation of L-AP4 responses: able to potentiate responses
mGlu4; PAM concentration −4.5 (log)
  fold shift of glutamate CRC: 4.2 ± 0.42
  glutamate pEC50 in presence of PAM: 5.43 ± 0.08 ^b
mGlu4; PAM concentration −5 (log)
  fold shift of glutamate CRC: 3.8 ± 0.21 ^c
  glutamate pEC50 in presence of PAM: 5.39 ± 0.06 ^b
mGlu4; PAM concentration −5.5 (log)
  fold shift of glutamate CRC: 3.2 ± 0.28 ^c
  glutamate pEC50 in presence of PAM: 5.32 ± 0.07 ^b
mGlu4; PAM concentration −6 (log)
  fold shift of glutamate CRC: 2.1 ± 0.17
  glutamate pEC50 in presence of PAM: 5.14 ± 0.07 ^b
mGlu4; PAM concentration −6.5 (log)
  fold shift of glutamate CRC: 1.6 ± 0.09 ^c
  glutamate pEC50 in presence of PAM: 5.00 ± 0.04 ^b
mGlu4; PAM concentration −7 (log)
  fold shift of glutamate CRC: 1.5 ± 0.12
  glutamate pEC50 in presence of PAM: 4.99 ± 0.07 ^b
mGlu4; PAM concentration −8 (log)
  fold shift of glutamate CRC: 1.1 ± 0.03
  glutamate pEC50 in presence of PAM: 4.85 ± 0.03
mGlu4 homomers; CODA-RET
  max response (BRET) in presence of PAM: 0.050 ± 0.003
mGlu4 homomers; CODA-RET, mGlu4_L1/mGlu4_L2, mean ± SEM
  L-AP4 pEC50 in presence of PAM: 7.70 ± 0.01
mGlu4 homomers
  potentiation of L-AP4 responses: able to potentiate responses
mGlu2/4
  effect on the glutamate CRC: induced a leftward shift in the glutamate CRC
mGlu2/4; PAM concentration −4.5 (log)
  fold shift of glutamate CRC: 3.2 ± 0.07
  glutamate pEC50 in presence of PAM: 6.41 ± 0.08 ^b
mGlu2/4; PAM concentration −5 (log)
  fold shift of glutamate CRC: 2.8 ± 0.07 ^c
  glutamate pEC50 in presence of PAM: 6.36 ± 0.08 ^b
mGlu2/4; PAM concentration −5.5 (log)
  fold shift of glutamate CRC: 2.4 ± 0.13 ^c
  glutamate pEC50 in presence of PAM: 6.29 ± 0.06 ^b
mGlu2/4; PAM concentration −6 (log)
  fold shift of glutamate CRC: 1.7 ± 0.04
  glutamate pEC50 in presence of PAM: 6.13 ± 0.09 ^b
mGlu2/4; PAM concentration −6.5 (log)
  fold shift of glutamate CRC: 1.2 ± 0.05 ^c
  glutamate pEC50 in presence of PAM: 6.00 ± 0.09 ^b
mGlu2/4; PAM concentration −7 (log)
  fold shift of glutamate CRC: 1.2 ± 0.07
  glutamate pEC50 in presence of PAM: 5.99 ± 0.06
mGlu2/4; PAM concentration −8 (log)
  fold shift of glutamate CRC: 1.0 ± 0.07
  glutamate pEC50 in presence of PAM: 5.91 ± 0.11
6-OHDA lesion models
  potentiation of the effects of subthreshold doses of L-DOPA: potentiate the effects of subthreshold doses of L-DOPA

## O=C(Nc1cc(Cl)cc(Cl)c1)[C@H]1CCCC[C@H]1C(=O)O [VU0155041]
[2]
  potentiation when mGlu2 and mGlu4 are coexpressed: induce potentiation regardless of mGlu2 expression

## Fc1ccc(Nc2n[nH]c3cccnc23)cc1Cl [VU0418506, N-(3-chloro-4-fluorophenyl)-1H-pyrazolo[4,3-b]pyridin-3-amine]
[3]
  impairment of rotorod performance: did not observe any impairment
[4]
  time after dosing for which sustained plasma and brain levels were observed: at least 6 h
Human mGlu4
  direct allosteric agonist activity (compound added alone): does not exhibit direct allosteric agonist activity; also recorded: does not elicit activity in this assay in the absence of glutamate
mGlu2/4 heteromers; [8]
  max response (BRET) in presence of PAM: 0.021 ± 0.002
mGlu2/4 heteromers
  potentiation of L-AP4 responses: unable to potentiate L-AP4 responses
mGlu4; cells only expressing mGlu4
  potentiation of glutamate response: induced significant potentiation
mGlu4; PAM concentration −5 (log)
  glutamate pEC50 in presence of PAM: 5.87 ± 0.13 ^b
mGlu4; PAM concentration −5.5 (log)
  glutamate pEC50 in presence of PAM: 6.07 ± 0.21 ^b
mGlu4; PAM concentration −6 (log)
  glutamate pEC50 in presence of PAM: 5.93 ± 0.12 ^b
mGlu4; PAM concentration −6.5 (log)
  glutamate pEC50 in presence of PAM: 5.67 ± 0.14 ^b
mGlu4; PAM concentration −7 (log)
  glutamate pEC50 in presence of PAM: 5.55 ± 0.17 ^b
mGlu4; PAM concentration −8 (log)
  glutamate pEC50 in presence of PAM: 5.08 ± 0.07
[1]; 3 mg/kg VU0418506 combined with 0.75 mg/kg L-DOPA
  reversal of forelimb asymmetry: statistically significant efficacy
[1]; 3 mg/kg alone
  reversal of forelimb asymmetry: inactive alone
[1]; 10 mg/kg administered alone, assessed after 30 min
  reversal of forelimb asymmetry: statistically significant reversals of forelimb asymmetry
[1]; 30 mg/kg administered alone, assessed after 30 min
  reversal of forelimb asymmetry: statistically significant reversals of forelimb asymmetry
[5]
  brain penetration: good brain penetration
mGlu4 homomers; CODA-RET
  max response (BRET) in presence of PAM: 0.047 ± 0.0004
mGlu4 homomers
  potentiation of L-AP4 responses: able to potentiate responses
mGlu2/4
  effect on the glutamate CRC: no effect on the glutamate CRC
mGlu2/4; PAM concentration −5.5 (log)
  glutamate pEC50 in presence of PAM: 6.02 ± 0.02
mGlu2/4; PAM concentration −6.5 (log)
  glutamate pEC50 in presence of PAM: 5.89 ± 0.07
mGlu2/4; PAM concentration −7 (log)
  glutamate pEC50 in presence of PAM: 5.87 ± 0.05
mGlu2/4; PAM concentration −8 (log)
  glutamate pEC50 in presence of PAM: 5.86 ± 0.08
[6]
  doses with significant activity in reversing catalepsy: ≥ 3 mg/kg
Rat mGlu4
  EC50: 46.6 nM
Rat mGlu4; rat mGlu4, GIRK/thallium flux, mean ± SEM
  pEC50 (PAM potency): 7.34 ± 0.04
Rat mGlu4; read-out: EC50 (PAM potency), rat mGlu4, GIRK/thallium flux
  EC50: 46 nM

## Cc1cc(C)n(-c2cc(NC(=O)CN3CCN(C)CC3)nc(-c3ccco3)n2)n1 [compound 23, N-(6-(3,5-dimethyl-1H–pyrazol-1-yl)-2-(furan-2-yl)-pyrimidin-4-yl)-2-(4-methylpiperazin-1-yl)acetamide]
[7]
  reversal of haloperidol-induced catalepsy (positive control): robust reversal of haloperidol-induced catalepsy
